# rCAG binder – r(CAG) repeat RNA binding. TO-PRO-1 dye displacement fluorescence. inhibition, % at 3 µM. 1.3% of 370,000 active;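 active = inhibition above the plate cutoff, the mean of all test compounds on that plate plus 3 SD, cut at about 35% in these data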;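 also: 0% = DMSO alone and 100% = 100 µM mitoxantrone as full dye displacement; higher means more dye released from RNA so lower well fluorescence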
# PRMT1 inh – PRMT1 (human) inhibition, primary screen; 1.3% of 370,000 active; Q99873; inhibition, % at 2.79 µM; AID 652257; recombinant PRMT1, activity-based probe fluorescence polarization;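 active = inhibition above about 21% made by adding two undisclosed values, limit read from the data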
# Target sequence (Q99873 whole entry, looked up): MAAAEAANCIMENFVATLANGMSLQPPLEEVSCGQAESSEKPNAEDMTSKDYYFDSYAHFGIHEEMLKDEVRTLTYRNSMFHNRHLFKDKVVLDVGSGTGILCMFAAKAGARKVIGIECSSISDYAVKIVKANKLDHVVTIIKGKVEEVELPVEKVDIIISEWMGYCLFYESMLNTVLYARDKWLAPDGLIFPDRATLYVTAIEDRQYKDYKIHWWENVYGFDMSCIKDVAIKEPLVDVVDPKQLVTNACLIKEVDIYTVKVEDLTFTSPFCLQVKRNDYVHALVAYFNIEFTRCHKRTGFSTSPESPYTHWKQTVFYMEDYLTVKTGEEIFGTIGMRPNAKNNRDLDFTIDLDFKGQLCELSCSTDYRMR
# SIAE primary – inhibitors of human sialic acid acetylesterase SIAE | AID 1053197 | Q9HAT2 | inhibition, % at 9.66 µM | 0.69% of 370,000 active | SIAE FP-Rh probe binding, fluorescence polarization;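 active = inhibition above a cutoff: mean of compounds within the control limits plus 3 SD of those, cut at about 17% in these data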;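 also: 0% = plate median of compound wells and 100% = probe without SIAE protein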
# HTRA1 inhibitor – blocks human HTRA1 serine peptidase; Q92743; 0.5% of 340,000 active; recombinant HTRA1, FP-rhodamine activity-based probe, fluorescence polarization; inhibition, % at 5.96 µM; in the data active = inhibition above about 36%;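 also: 0% = enzyme with DMSO and 100% = wells lacking enzyme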
# ABHD4 inh – inhibits mouse alpha/beta hydrolase domain 4 | Q8VD66 | purified mABHD4, FP-Rh probe fluorescence polarization | inhibition, % at 8.92 µM | 0.54% of 370,000 active | AID 720543;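 active = inhibition exceeding the mean over every tested compound plus 3 SD, cut at about 30% in these data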;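 also: 0% = plate median of compound wells and 100% = S159A mutant with DMSO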
#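 System: mouse ABHD4 enzyme, wild type / Medium: HEPES pH 7.0, NaCl, Pluronic buffer / Reagent: FP-Rh activity-based fluorescent probe / Control set: S159A mutant high control, sample median low control / Detection: fluorescence polarization with parallel and perpendicular emission, 525/598 nm / Schedule: 45 min + 60 min at 25 °C / Compound dosing: 8.92 µM, single dose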
# TCR-CD3 inh – inhibitors of human TCR-CD3 interaction; TAMRA-labeled TCR probe fluorescence, biochemical; inhibition, % at 9.4 µM; 0.37% of 360,000 active; AID 651800; in the data active = inhibition above about 19%;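 also: recombinant mutant TCR 2C K166C tagged with TAMRA read by polarization; 0% = receptor in buffer alone and 100% = receptor with positive control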
# SIAE confirm – human SIAE inhibition, confirmation; 13% of 2,300 active; inhibition, % at 9.66 µM; AID 1117263; SIAE FP-Rh activity-based probe, fluorescence polarization; shares compounds with SIAE primary;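 active = mean inhibition of the replicates above the hit cutoff set in the primary screen, cut at about 17% in these data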;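 also: 0% = SIAE with DMSO and probe and 100% = probe without SIAE; inhibitors lower polarization as more probe stays unbound to SIAE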
# Starred values were filed as active, the others as inactive; / = not tested or not shown. Most compounds without a hit are left out; they make up all but 3.5% or so of the library.
SMILES,rCAG binder,PRMT1 inh,SIAE primary,HTRA1 inhibitor,ABHD4 inh,TCR-CD3 inh,SIAE confirm
C=CCOc1ccc(CNn2cn[nH]c2=S)cc1OCC,-1,-2,47*,2,5,4,-4
O=C(Cc1csc(NC(=O)c2ccc(F)cc2)n1)NO,3,-2,24*,14,2,4,17
CCOC(=O)N1CCN(C(=O)COc2cccc3c2CCN(CC)C3=O)CC1,-4,4,20*,-3,2,-4,-1
CCn1c(SCC(=O)Nc2ccc(C(C)C)cc2)nnc1-c1ccc(C(C)(C)C)cc1,0,3,2,/,6,/,/
NC(=O)c1ncn([C@@H]2O[C@H](C(=O)N[C@H](Cc3c[nH]c4ccccc34)C(=O)N3CCN(C(=O)N4CCOCC4)CC3)[C@@H](O)[C@H]2O)n1,3,1,52*,/,9,2,33*
O=C(Nc1ccccc1F)c1cc(-c2ccco2)nc2ccccc12,9,13,-11,-19,-4,-7,/
O=C(CCc1c[nH]c2ccccc12)Nc1ccc(Oc2cccnc2)cc1,6,3,22*,/,-9,2,32*
COC(=O)c1cn(-c2ccc(F)cc2)c(=O)c2ccccc12,-2,-2,18*,-2,3,0,6
CCOC(=O)c1ccc2c(c1)n(CC)c(/C=C/Nc1ccccc1)[n+]2CC,5,-6,18*,-1,2,-6,5
CCOc1ccc(Br)cc1S(=O)(=O)Nc1ccc(Cl)c(S(=O)(=O)N(CC)c2ccccc2)c1,30,4,-54,-61,-31,-7,/
O=C(NC1CCCCC1)c1nn2c(C(F)(F)F)cc(-c3ccco3)nc2c1Br,4,0,4,24,3,1,/
c1ccc(-c2ccc3c(c2)NCCN3)cc1,2,-2,17*,16,13,-7,3
COc1ccc(CN2C/C(=C/c3ccc(C)cc3)N3C(=O)C[C@@H](c4ccccc4)N=C23)c(OC)c1,8,-1,4,/,-7,/,/
CCOc1ccc(CCNC(=O)CCCn2c(=O)c3cccn3c3cccnc32)cc1OCC,-8,7,22*,4,-15,-3,-3
CC1(C(=O)NS(=O)(=O)c2cccs2)CCN1C(=O)C1(c2ccc(Cl)cc2)CCC1 (stereo not drawn),28,-5,-2,/,1,-1,/
COc1ccc(NC(=O)CN2C(=O)C(C)Oc3ccc(C)cc32)cc1 (stereo not drawn),0,-1,21*,0,3,-2,7
COc1ccc(CN2CCC(CNC(=O)NC3CCC(C)CC3)CC2)cc1 (stereo not drawn),2,2,4,/,4,/,/
CN(C)c1ccc(NC(=O)Nc2csc3ccccc23)cc1,19,0,18*,/,16,8,9
O=C(NC(=S)N(Cc1ccccc1)Cc1ccccc1)c1ccccc1F,8,4,79*,-12,2,-4,-2
Cc1ccc(-n2ccnc(SCC(=O)NC3CCCC3)c2=O)cc1Cl,2,15,17*,1,9,0,-9
O=[N+]([O-])c1ccc2nc(COCc3nc4ccccc4[nH]3)[nH]c2c1,/,-4,-6,/,-7,/,/
CCOc1ncccc1C(=O)N1CCN(S(=O)(=O)c2ccc3c(c2)OCCO3)CC1,-1,-2,22*,1,-2,8,-3
O=[N+]([O-])c1ccc2c(c1)C=C1CCCCC1(N1CCCC1)O2 (stereo not drawn),-2,-2,21*,0,-3,-3,-3
Brc1ccc(-c2csc(Nc3nc(-c4ccc(Br)cc4)cs3)n2)cc1,5,3,42*,-12,7,-7,11
O=C(CSc1nc2ccccc2nc1N1CCCCC1)NCc1ccc(Cl)cc1Cl,6,-4,-2,/,-1,/,/
SMILES,rCAG binder,PRMT1 inh,SIAE primary,HTRA1 inhibitor,ABHD4 inh,TCR-CD3 inh,SIAE confirm
Cc1cc(C)c(NC(=O)C2=COCCO2)c(C)c1,-1,-2,17*,2,1,-1,4
Cc1ccccc1CN1CCCCC(NC(=O)Cc2cccs2)C1=O (stereo not drawn),4,0,2,/,-1,/,/
Cc1nc(N2CCN(c3ccccn3)CC2)c2c(C)c(C(=O)Nc3c(C)cc(Br)cc3C)sc2n1,1,0,17*,-8,-10,6,-19
CC(C)C(=O)Nc1cccc(C(=O)Nc2nnc(C(C)C)s2)c1,-3,1,-2,3,0,-6,/
CC(=O)N(c1ccccc1C)C1CCCC1,-2,0,-7,3,4,0,/
O=C(Nc1cccc(Cl)c1)Nc1nc(-c2ccc(Cl)cc2)cs1,31,2,-9,-20,-13,5,/
O=C1[C@@H]2CSCN2C(=O)CN1Cc1ccccc1F,-2,-8,19*,-1,0,2,3
COC(=O)[C@]12C[C@H](CC(=O)N3CCC(c4ccccc4)CC3)C(=O)N(Cc3ccco3)C1=C[C@H](C1CCCC1)O[C@@H]2C,4,1,12,/,1,/,/
Cc1ccc(C(=O)Nc2ccc(Cl)cc2C(F)(F)F)c(Cl)c1,-3,-2,1,-1,-1,10,/
COC(=O)Oc1ccc(/C=N/NC(=O)CN(c2ccccc2Br)S(C)(=O)=O)cc1OC,-5,-2,22*,8,-1,-1,15
CCc1cccc2c(N=O)c(O)[nH]c12,2,1,21*,13,-2,2,15
Cn1cccc1-c1cc(C(=O)N/N=C/c2cc(Br)ccc2O)[nH]n1,25,0,24*,22,2,-2,-6
CC(=O)c1ccc2c(c1)C1C=CCC1C(c1ccc(S(=O)(=O)N3CCOCC3)cc1)N2 (stereo not drawn),31,6,18*,5,13,-1,2
O=C(C1CCCN(S(=O)(=O)c2ccc(Br)s2)C1)N1CCN(Cc2ccccc2)CC1 (stereo not drawn),2,-5,1,/,-3,/,/
COc1ccc(/C=C/C(Cc2cccc(C(C)=O)c2)c2ccc(C)cc2)cc1 (stereo not drawn),5,6,1,/,-3,/,/
Cc1noc(NS(=O)(=O)c2ccc(NC(=O)COc3ccc(C#N)cc3)cc2)c1C,13,3,1,3,4,3,/
COc1ccc(OC)c(NC(=O)CSc2nc3scc(C)c3c(=O)[nH]2)c1,28,3,-2,-12,14,-7,/
CCN1C[C@@H]2[C@@H]3C(=O)N(C)C(=O)[C@@H]3[C@](Cc3ccccc3)(C1=O)N2C(=O)c1ccc(C(C)(C)C)cc1,-10,2,21*,-2,1,5,0
O=C(Nc1nnc(C(F)(F)F)s1)c1c(F)cccc1F,1,0,32*,-1,4,0,-4
CC(C)C(=O)N1CC[C@H]2[C@H](CCCN2Cc2ccccc2)C1,1,2,4,/,-1,/,/
COc1ccccc1C(=O)NC1CCCCN(Cc2ccc(OC(F)(F)F)cc2)C1=O (stereo not drawn),1,0,0,/,-1,/,/

# Source: PubChem BioAssay (The Scripps Research Institute Molecular Screening Center)
